Experimental data taken from ChEMBL document CHEMBL1136627, “Discovery of novel neuronal voltage-dependent calcium channel blockers based on emopamil left hand as a bioactive template” (Bioorg Med Chem Lett, 2003).
pIC50: −log10 of the molar value.

Tested on: Mus musculus
Test: Anti seizure activity was evaluated in the audiogenic seizure model using DBA/2 mice at 10 mg/kg (iv)
Type: functional
In short: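 DBA/2 mice given test compound iv at 10 mg/kg; 5 min later each mouse placed singly under a perspex dome and exposed to sound (100 dB, 11 kHz) continued for 60 s; scored for sound-induced tonic convulsion.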

Row | SMILES | Protection [%]
1 | CC(C)C(C#N)(CCCN1CCN(CCOc2ccc(F)cc2)CC1)c1ccccc1 (stereo unspecified) | 100

Tested on: not listed separately
Test: Neuronal voltage-dependent calcium channel (VDCC) inhibitory activity determined in rat cortical synaptosomes
Type: subcellular, Brain
In short: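 Rat cortical synaptosomes depolarized with KCl; rise in intracellular Ca2+ measured fluorimetrically with Fura2; IC50 (µM) for inhibition of the KCl-elicited [Ca2+]i elevation; racemic test compounds.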

Row | SMILES | pIC50
2 | CC(C)C(C#N)(CCCN1CCN(CCOc2ccccc2F)CC1)c1ccccc1 (stereo unspecified) | 5.03
3 | CC(C)C(C#N)(CCCN1CCN(CCOc2ccccc2C#N)CC1)c1ccccc1 (stereo unspecified) | 4.80
4 | CC(C)C(C#N)(CCCN1CCN(C)CC1)c1ccccc1 (stereo unspecified) | < 4.80
5 | CC(C)C(C#N)(CCCN1CCN(CCOc2cccc3ccccc23)CC1)c1ccccc1 (stereo unspecified) | 5.60
6 | CC(C)C(C#N)(CCCN1CCNCC1)c1ccccc1 (stereo unspecified) | < 4.80
7 | CC(C)C(C#N)(CCCN1CCN(c2ccccc2)CC1)c1ccccc1 (stereo unspecified) | < 4.80
8 | COc1ccc(OCCN2CCN(CCCC(C#N)(c3ccccc3)C(C)C)CC2)cc1 (stereo unspecified) | 5.02
9 | CC(C)C(C#N)(CCCN1CCN(CCOc2cccnc2)CC1)c1ccccc1 (stereo unspecified) | < 4.80
10 | CC(C)C(C#N)(CCCN1CCN(CCOc2ccc(F)c(F)c2)CC1)c1ccccc1 (stereo unspecified) | 5.28
11 | CC(C)C(C#N)(CCCN1CCN(CCOc2ccc(N)cc2)CC1)c1ccccc1 (stereo unspecified) | 4.89
12 | CC(C)C(C#N)(CCCN1CCN(CCOc2cccc(F)c2)CC1)c1ccccc1 (stereo unspecified) | 5.21
13 | CC(C)C(C#N)(CCCN1CCN(CCOc2cccc(C#N)c2)CC1)c1ccccc1 (stereo unspecified) | 5.11

Results, then the compound that gave them:

Row | pIC50 | SMILES
14 | < 4.80 | CC(C)C(C#N)(CCCN1CCN(CCO)CC1)c1ccccc1 (stereo unspecified)
15 | < 4.80 | CC(C)C(C#N)(CCCN1CCN(CCOc2ccc(N(C)C)cc2)CC1)c1ccccc1 (stereo unspecified)
16 | < 4.80 | CC(C)C(C#N)(CCCN1CCN(CCOc2ccncc2)CC1)c1ccccc1 (stereo unspecified)
17 | 5.12 | CC(C)C(C#N)(CCCN1CCN(CCOc2ccc([N+](=O)[O-])cc2)CC1)c1ccccc1 (stereo unspecified)
18 | < 4.80 | CC(C)C(C#N)(CCCN1CCN(CCOc2ccccn2)CC1)c1ccccc1 (stereo unspecified)
19 | 5.11 | CC(C)C(C#N)(CCCN1CCN(CCc2ccccc2)CC1)c1ccccc1 (stereo unspecified)
20 | 5.23 | CC(C)C(C#N)(CCCN1CCN(CCOc2ccc(F)cc2)CC1)c1ccccc1 (stereo unspecified)
21 | 5.47 | CC(C)C(C#N)(CCCN1CCN(CCOc2ccc(Cl)cc2)CC1)c1ccccc1 (stereo unspecified)
22 | 5.35 | CC(C)C(C#N)(CCCN1CCN(CCCc2ccccc2)CC1)c1ccccc1 (stereo unspecified)
23 | 4.89 | CC(C)C(C#N)(CCCN1CCN(CCOc2ccc(C#N)cc2)CC1)c1ccccc1 (stereo unspecified)
24 | < 4.80 | C#CCCCCN1CCN(CCCC(C#N)(c2ccccc2)C(C)C)CC1 (stereo unspecified)
25 | 4.92 | CC(C)C(C#N)(CCCN1CCN(Cc2ccccc2)CC1)c1ccccc1 (stereo unspecified)
26 | 4.55 | CC(C)C(C#N)(CCCN(C)CCc1ccccc1)c1ccccc1 (stereo unspecified) [EMOPAMIL]
